Assay results taken from paper PMC4548726 (Diabetes, Metabolic Syndrome and Obesity: Targets and …, 2015).

Legend:
[1] = system: diabetic NSG RIP-DTR mice engrafted with human islets; format: in vivo, mouse; conditions: Donor 5 study; low dose 50 µg/kg sc twice daily
[2] = system: diabetic NSG RIP-DTR mice engrafted with human islets; experiment: Body weight of human islet-engrafted mice; format: in vivo, mouse; conditions: 50, 150, 500 µg/kg sc twice daily
Procedure, shortened: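 Male NSG RIP-DTR mice, 8–12 weeks old, made diabetic by diphtheria toxin ablation of mouse beta cells and engrafted with a marginal mass of human islets from a single donor. Randomized into four groups: vehicle or test compound at 50, 150 or 500 µg/kg/injection, given sc twice daily until removal of the graft-bearing kidney at ~4 weeks post-transplant. Body weights followed over the study.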

[3] = system: human islets engrafted in NSG RIP-DTR mice; experiment: Plasma human insulin; format: in vivo, mouse; conditions: 2 weeks post-transplant
[4] = system: diabetic NSG RIP-DTR mice engrafted with human islets; experiment: Glucose tolerance test; format: in vivo, mouse; conditions: for GTT vs controls: Donor 3 study
Procedure, shortened: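 Human islet-engrafted diabetic NSG RIP-DTR mice on twice-daily sc vehicle or test compound were fasted 5–6 hours. Glucose (2.0 g/kg body weight) was injected ip, and blood glucose was measured afterwards.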

[5] = system: human beta cells in islet grafts; experiment: TUNEL assay of human beta-cell apoptosis in recovered islet grafts; format: in vivo
Procedure, shortened: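 Recovered human islet grafts were taken on days 29, 32 and 21 for the Donor 3, 4 and 5 studies, at the end of twice-daily sc dosing. Sections were co-stained for insulin and TUNEL-labelled following the kit instructions. Cells were visualized by fluorescence microscopy and counted, and results expressed as percent TUNEL-positive beta cells.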

[6] = system: human beta and alpha cells in islet grafts; experiment: Total beta- and alpha-cell counts in human islet grafts; format: in vivo; conditions: Donor 5 study
Procedure, shortened: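 After twice-daily sc dosing, the graft-bearing kidney was removed. For the Donor 5 study, grafts were recovered on day 21. Whole-section images were taken from the outer graft edge with a motorized-stage fluorescence microscope and stitched, and total insulin+ and glucagon+ cells were counted.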

[7] = system: INS-1 rat pancreatic beta-cell line; conditions: in vitro; cited from earlier work
[8] = system: patients with T2D; conditions: cited from earlier work
[9] = high dose 500 µg/kg sc twice daily
[10] = low dose 50 µg/kg sc twice daily, n=3 or 4
[11] = medium dose 150 µg/kg sc twice daily

lixisenatide
blood glucose [1]: ~ 400 mg/dL
body weight change between transplant and nephrectomy ([2]; Donor 1 study): all mice lost significant weight between the time of transplant and nephrectomy, except the medium-dose group
body weight change between transplant and nephrectomy ([2]; Donor 3 and 4 studies): no significant change in body weight
stimulation index (ratio of stimulated to fasting human insulin) vs control ([3]; high dose 500 µg/kg, Donor 3 and 4 studies): significantly increased compared to controls
stimulation index (ratio of stimulated to fasting human insulin) vs control ([3]; medium dose 150 µg/kg, Donor 1, 3 and 4 studies): significantly increased compared to controls
GTT vs controls ([4]; high dose 500 µg/kg (P<0.05)): significant differences from controls
GTT vs controls ([4]; medium dose 150 µg/kg (P<0.01)): significant differences from controls
GTT vs control group ([4]; Donor 4 study, low dose 50 µg/kg (P<0.05)): significant differences from the control group
average percent beta-cell apoptosis at the end of each study ([5]; TUNEL-positive beta cells, control and lixisenatide groups, Donors 3, 4, 5): < 1%
beta-cell apoptosis (TUNEL) vs control ([5]; grafts recovered days 29, 32, 21 (Donors 3, 4, 5), all dose groups): no significant differences in beta-cell apoptosis
numbers of alpha cells in islet graft relative to control group [6, 9]: approximately threefold higher
numbers of beta cells in islet graft relative to control group [6, 9]: approximately threefold higher
alpha-cell counts in islet graft relative to control group [6, 10]: approximately twofold higher
beta-cell counts in islet graft relative to control group [6, 10]: approximately twofold higher
numbers of alpha cells in islet graft relative to control group [6, 11]: approximately threefold higher
numbers of beta cells in islet graft relative to control group [6, 11]: approximately threefold higher
lipid- and cytokine-induced apoptosis [7]: protect against lipid- and cytokine-induced apoptosis
reduction in postprandial plasma glucose vs placebo ([8]; T2D patients insufficiently controlled on metformin): significantly greater reduction in postprandial plasma glucose
glycemic control (postprandial and fasting glucose levels) ([8]; patients with T2D, once-daily administration): improved glycemic control by decreasing both postprandial and fasting glucose levels
